Common to all, as to type: functional, cell-based
Assay [1] in a line: Cytotoxicity against human EC9706 cells after 72 hrs by MTT assay. The settings on record: EC9706, 72 h. The gist of the method: (§1)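 Cells were grown in RPMI1640 and seeded at 5 × 10^3 cells/well, then left 24 h at 37 °C. Medium was replaced with fresh medium holding a range of compound concentrations, from 10 mM DMSO stocks with final DMSO at most 0.1%. Exposure lasted 72 h. MTT (5 mg/mL) was added for 4 h at 37 °C, formazan was dissolved in DMSO and A570 was read. IC50 came from dose-response curves as mean ± SD of three independent experiments.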

Assay [2] relates to MCF7. Put plainly: Cytotoxicity against human MCF7 cells after 72 hrs by MTT assay. Conditions: MCF7, 72 h. The procedure, abridged: as §1
(Formazan colour is commonly taken as a measure of viable cells.)

In assay [3] the test system is SMMC-7721. The assay can be described thus: Cytotoxicity against human SMMC7721 cells after 72 hrs by MTT assay. Conditions: SMMC-7721, 72 h. The procedure, abridged: as §1
Assay [4] relates to MGC-803. The assay can be described thus: Cytotoxicity against human MGC803 cells after 72 hrs by MTT assay. The settings on record: MGC-803, 72 h. The gist of the method:
as §1

Bounds are passed on as bounds.

Here are results for 45 compounds from ChEMBL document CHEMBL3414565, “Discovery of novel AHLs as potent antiproliferative agents” (Eur J Med Chem, 2015).

The IC50 is the point on the concentration scale where inhibition reaches its midpoint. As to `O=C(CSC(=S)N[C@H]1CCOC1=O)Nc1ccc(C(=O)/C=C/c2ccc(F)cc2)cc1`, the IC50 was 46.1 µM in assay [1], 83.7 µM in assay [2], over 128 µM in assay [3] and 45.7 µM in assay [4].

For `CCCCc1ccc(NC(=O)CSC(=S)N[C@H]2CCOC2=O)cc1`, the IC50 in assay [1] was 44.2 µM; in assay [2], 40.2 µM; in assay [3] it was 27.3 µM; in assay [4] it was 20.5 µM.

For the compound `O=C(CCl)Nc1ccc(C(=O)/C=C/C=C/c2ccccc2)cc1`, the IC50 in assay [1] turned out to be 10.7 µM; in assay [2], 4.59 µM; in assay [3], 36.7 µM; in assay [4] it was 5.97 µM.

Consider `O=C(CSC(=S)N[C@H]1CCOC1=O)Nc1ccccc1F`, for which the results for the IC50 in assay [1], in assay [2] and in assay [3] were over 128 µM, 28.6 µM and over 128 µM, respectively.

As for `COc1cc(/C=C/C(=O)c2ccc(NC(=O)CCl)cc2)cc(OC)c1OC`, the IC50 in assay [1] came to 2.73 µM; in assay [2] it was 1.32 µM; in assay [3], 3 µM; in assay [4] it was 1.72 µM.

`CCCCCCSC(=S)N[C@H]1CCOC1=O`: the IC50 in assay [1], in assay [2], in assay [3] and in assay [4] was over 128 µM throughout.

Take `CCCCCCCCCC(=O)CC(=O)N[C@H]1CCOC1=O`: the half-maximal inhibitory concentration (IC50) in assay [1] is over 128 µM; in assay [2], 37.3 µM; in assay [3], over 128 µM; in assay [4], 102 µM.

For `O=C(CSC(=S)N[C@H]1CCOC1=O)Nc1ccc(Cl)cc1`, the IC50 in assay [1] was over 128 µM; in assay [2] it was 50.3 µM; in assay [3], over 128 µM.

`O=C(CSC(=S)N[C@H]1CCOC1=O)Nc1ccc(O)cc1`: the IC50 in assay [1] was over 128 µM; in assay [2], over 128 µM; in assay [3] it was over 128 µM; in assay [4], 80 µM.

`O=C(CCl)Nc1ccc(C(=O)/C=C/c2ccccc2)cc1`: the IC50 in assay [1] turned out to be 6.37 µM; in assay [2] it was 2.48 µM; in assay [3], 12.6 µM; in assay [4] it was 6.94 µM.

As to `O=C(CSC(=S)N[C@H]1CCOC1=O)Nc1cccc(C(F)(F)F)c1`, the IC50 in assay [1] is 79.7 µM; in assay [2] it was 3.13 µM; in assay [3] it was over 128 µM; in assay [4], 17.9 µM.

Consider `CCCCCCCCCCCCCCSC(=S)N[C@H]1CCOC1=O`, for which the IC50 in assay [1] was 66.2 µM; in assay [2] it was 30.5 µM; in assay [3] it was 56.8 µM.

In the case of `Cc1cccc(NC(=O)CSC(=S)N[C@H]2CCOC2=O)c1`, the concentration for half-maximal inhibition (IC50) in assay [1] was over 128 µM; in assay [2] it was 63.2 µM; in assay [3], over 128 µM; in assay [4] it was 36.6 µM.

On to `O=C(CSC(=S)N[C@H]1CCOC1=O)Nc1ccc(Br)cc1`, for which the results for the IC50 in assay [1], in assay [2] and in assay [3] were 67.4 µM, 66.5 µM and 28.3 µM, respectively.

Regarding `O=C(CCl)Nc1ccc(C(=O)/C=C/c2ccc(Br)cc2)cc1`, the 50% inhibitory concentration (IC50) worked out at 10.1 µM in assay [1], 4.64 µM in assay [2], 13.3 µM in assay [3] and 6.05 µM in assay [4].

As for `O=C(CSC(=S)N[C@H]1CCOC1=O)Nc1ccc(C(=O)/C=C/c2ccc([N+](=O)[O-])cc2)cc1`, the IC50 in assay [1] was over 128 µM; in assay [2], 2.67 µM; in assay [3] it was over 128 µM; in assay [4], 29.4 µM.

Regarding `Cc1cccc(NC(=O)CSC(=S)N[C@H]2CCOC2=O)c1C`, the half-inhibitory concentration (IC50) in assay [1] is over 128 µM; in assay [2], over 128 µM; in assay [3] it was 42.1 µM.

As for `O=C(CSC(=S)N[C@H]1CCOC1=O)Nc1ccc(C(=O)/C=C/c2ccccc2)cc1`, the IC50 in assay [1] was 44.9 µM; in assay [2], 44.3 µM; in assay [3], over 128 µM; in assay [4], 24.8 µM.

As for `CCOC(=O)c1ccc(NC(=O)CSC(=S)N[C@H]2CCOC2=O)cc1`, the IC50 came out at 112 µM in assay [1], 60.2 µM in assay [2], 64.9 µM in assay [3] and 21.7 µM in assay [4].

For the compound `O=C(CSC(=S)N[C@H]1CCOC1=O)Nc1ccc(C(=O)/C=C/c2ccc(Br)cc2)cc1`, the IC50 in assay [1] amounted to 91.2 µM; in assay [2], 18.7 µM; in assay [3] it was 18 µM; in assay [4] it was 19.6 µM.

`COc1ccc(NC(=O)CSC(=S)N[C@H]2CCOC2=O)cc1`: the IC50 was over 128 µM in assay [1], over 128 µM in assay [2], over 128 µM in assay [3] and 62.1 µM in assay [4].

On to `CSC(=S)N[C@H]1CCOC1=O`, for which the IC50 in assay [1], in assay [2], in assay [3] and in assay [4] was over 128 µM throughout.

Take `O=C(CCl)Nc1ccc(C(=O)/C=C/c2ccc(F)cc2)cc1`: the IC50 in assay [1] is 8.6 µM; in assay [2], 5.47 µM; in assay [3], 15.1 µM; in assay [4], 4.68 µM.

In the case of `O=C(CSC(=S)N[C@H]1CCOC1=O)Nc1ccc(C(=O)/C=C/c2cccc(Cl)c2)cc1`, the concentration for half-maximal inhibition (IC50) in assay [1] was found to be 32.5 µM; in assay [2], 11.6 µM; in assay [3], 39.1 µM; in assay [4] it was 15.6 µM.

With `O=C(CCl)Nc1ccc(C(=O)/C=C/c2cccc(Cl)c2)cc1`, the IC50 in assay [1] was determined as 5.56 µM; in assay [2], 5.34 µM; in assay [3], 7.76 µM; in assay [4], 2.01 µM.

As for `CCCCSC(=S)N[C@H]1CCOC1=O`, the IC50 in assay [1], in assay [2], in assay [3] and in assay [4] was over 128 µM throughout.

As to `CCCCCCCCCCCCSC(=S)N[C@H]1CCOC1=O`, the 50% inhibitory concentration (IC50) in assay [1] amounted to 58.3 µM; in assay [2], 61.1 µM; in assay [3], 50.3 µM.

As for `Cc1ccc(NC(=O)CSC(=S)N[C@H]2CCOC2=O)cc1`, the IC50 in assay [1] amounted to 93.9 µM; in assay [2], 33.5 µM; in assay [3] it was 32.7 µM; in assay [4] it was 44.3 µM.

Turning to `O=C(CSC(=S)N[C@H]1CCOC1=O)Nc1ccc(F)cc1`, the IC50 is 67.1 µM in assay [1], 5.83 µM in assay [2], over 128 µM in assay [3] and 37.6 µM in assay [4].

In the case of `O=C(CCl)Nc1ccc(C(=O)/C=C/c2ccc(Cl)cc2)cc1`, the IC50 in assay [1] came to 8.34 µM; in assay [2], 4.1 µM; in assay [3], 8.16 µM; in assay [4] it was 4.96 µM.

Consider `Cc1ccc(/C=C/C(=O)c2ccc(NC(=O)CCl)cc2)cc1`, for which the IC50 is 7.15 µM in assay [1], 9.18 µM in assay [2], 22.9 µM in assay [3] and 3.6 µM in assay [4].

With `O=C(CCl)Nc1ccc(C(=O)/C=C/c2ccc(F)c(F)c2)cc1`, the IC50 was 4.63 µM in assay [1], 2.29 µM in assay [2], 5.96 µM in assay [3] and 3.19 µM in assay [4].

For the compound `O=C(CCl)Nc1ccc(C(=O)/C=C/c2ccc([N+](=O)[O-])cc2)cc1`, the 50% inhibitory concentration (IC50) in assay [1] was determined as 3.67 µM; in assay [2], 3.91 µM; in assay [3] it was 9.06 µM; in assay [4], 2.35 µM.

On to `COc1cccc(/C=C/C(=O)c2ccc(NC(=O)CCl)cc2)c1`, for which the IC50 in assay [1] stood at 5.97 µM; in assay [2], 3.02 µM; in assay [3], 10.3 µM; in assay [4] it was 2.91 µM.

Regarding `O=C(CSC(=S)N[C@H]1CCOC1=O)Nc1cccc(Cl)c1`, the 50% inhibitory concentration (IC50) in assay [1] was 107 µM; in assay [2] it was 46.6 µM; in assay [3], over 128 µM; in assay [4], 21.8 µM.

For `O=c1[nH]cc(F)c(=O)[nH]1` [FLUOROURACIL], the IC50 is 15.7 µM in assay [1], 12.2 µM in assay [2], 20.4 µM in assay [3] and 10.7 µM in assay [4].

On to `O=C(CSC(=S)N[C@H]1CCOC1=O)Nc1ccc(Cl)cc1Cl`, for which the IC50 was over 128 µM in assay [1], 29.2 µM in assay [2], over 128 µM in assay [3] and 48.5 µM in assay [4].

In the case of `CC(=O)c1ccc(NC(=O)CSC(=S)N[C@H]2CCOC2=O)cc1`, the IC50 was over 128 µM in assay [1], over 128 µM in assay [2], over 128 µM in assay [3] and 99.4 µM in assay [4].

As for `CCSC(=S)N[C@H]1CCOC1=O`, the IC50 in assay [1], in assay [2], in assay [3] and in assay [4] was over 128 µM each time.

In the case of `CCCCCCCCSC(=S)N[C@H]1CCOC1=O`, the IC50 in assay [1] was over 128 µM; in assay [2] it was over 128 µM; in assay [3], 65 µM; in assay [4], over 128 µM.

Take `O=C(CCl)Nc1ccc(C(=O)/C=C/c2ccccc2Cl)cc1`: the IC50 is 6.98 µM in assay [1], 5.26 µM in assay [2], 11.1 µM in assay [3] and 2.75 µM in assay [4].

For `O=C(CSC(=S)N[C@H]1CCOC1=O)Nc1ccccc1`, the IC50 was over 128 µM in assay [1], over 128 µM in assay [2], over 128 µM in assay [3] and 39.7 µM in assay [4].

`O=C(CSC(=S)N[C@H]1CCOC1=O)Nc1ccc(C(=O)/C=C/c2ccc(Cl)cc2)cc1`: the IC50 was 38.9 µM in assay [1], 20.2 µM in assay [2], over 128 µM in assay [3] and 6.9 µM in assay [4].

`O=C(CSC(=S)N[C@H]1CCOC1=O)Nc1ccccc1Cl`: the IC50 is over 128 µM in assay [1], 90.8 µM in assay [2], 49.9 µM in assay [3] and 31.9 µM in assay [4].

`O=C(CSC(=S)N[C@H]1CCOC1=O)Nc1cccc([N+](=O)[O-])c1`: the IC50 in assay [1] was over 128 µM; in assay [2], 5.46 µM; in assay [3], over 128 µM; in assay [4], 58.9 µM.
